Data on three compounds can be found in ChEMBL document CHEMBL3351648, “Synthesis and pharmacological evaluation of 6-aminonicotinic acid analogues as novel GABA(A) receptor agonists” (Eur J Med Chem, 2014).

Active and inactive are the calls of the source. The calls are words filed in the database; no cut-off is given here.

Data set [1] has as its target T1, GABA-A receptor; alpha-1/beta-2/gamma-2 (Homo sapiens, UniProt P14867+P47870+P18507).
T1 sequence (P14867 whole entry): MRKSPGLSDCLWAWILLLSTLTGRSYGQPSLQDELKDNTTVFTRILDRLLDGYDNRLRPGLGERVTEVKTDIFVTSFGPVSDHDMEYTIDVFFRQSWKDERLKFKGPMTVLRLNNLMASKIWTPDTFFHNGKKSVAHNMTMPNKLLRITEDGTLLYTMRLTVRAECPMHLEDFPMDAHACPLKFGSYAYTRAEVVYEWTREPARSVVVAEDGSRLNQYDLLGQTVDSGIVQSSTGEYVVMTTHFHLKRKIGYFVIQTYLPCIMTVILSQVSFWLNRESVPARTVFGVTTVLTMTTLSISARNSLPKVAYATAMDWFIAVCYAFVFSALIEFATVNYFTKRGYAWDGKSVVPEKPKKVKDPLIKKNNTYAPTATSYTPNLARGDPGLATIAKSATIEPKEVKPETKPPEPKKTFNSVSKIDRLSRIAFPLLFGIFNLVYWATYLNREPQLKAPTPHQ
T1 sequence (P47870 whole entry): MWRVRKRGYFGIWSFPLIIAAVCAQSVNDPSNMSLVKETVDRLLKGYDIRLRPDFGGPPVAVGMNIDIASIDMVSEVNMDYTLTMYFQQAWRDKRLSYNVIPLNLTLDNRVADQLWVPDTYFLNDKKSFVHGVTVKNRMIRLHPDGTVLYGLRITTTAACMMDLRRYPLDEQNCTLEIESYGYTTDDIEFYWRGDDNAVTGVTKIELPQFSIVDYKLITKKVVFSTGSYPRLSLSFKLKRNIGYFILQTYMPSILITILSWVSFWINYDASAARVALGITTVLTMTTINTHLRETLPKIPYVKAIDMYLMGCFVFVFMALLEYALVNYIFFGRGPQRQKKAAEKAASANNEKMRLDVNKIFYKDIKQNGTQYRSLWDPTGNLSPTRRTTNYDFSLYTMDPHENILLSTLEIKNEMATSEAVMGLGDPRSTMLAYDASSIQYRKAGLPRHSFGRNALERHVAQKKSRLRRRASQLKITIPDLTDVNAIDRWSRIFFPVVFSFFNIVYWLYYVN
T1 sequence (P18507 whole entry): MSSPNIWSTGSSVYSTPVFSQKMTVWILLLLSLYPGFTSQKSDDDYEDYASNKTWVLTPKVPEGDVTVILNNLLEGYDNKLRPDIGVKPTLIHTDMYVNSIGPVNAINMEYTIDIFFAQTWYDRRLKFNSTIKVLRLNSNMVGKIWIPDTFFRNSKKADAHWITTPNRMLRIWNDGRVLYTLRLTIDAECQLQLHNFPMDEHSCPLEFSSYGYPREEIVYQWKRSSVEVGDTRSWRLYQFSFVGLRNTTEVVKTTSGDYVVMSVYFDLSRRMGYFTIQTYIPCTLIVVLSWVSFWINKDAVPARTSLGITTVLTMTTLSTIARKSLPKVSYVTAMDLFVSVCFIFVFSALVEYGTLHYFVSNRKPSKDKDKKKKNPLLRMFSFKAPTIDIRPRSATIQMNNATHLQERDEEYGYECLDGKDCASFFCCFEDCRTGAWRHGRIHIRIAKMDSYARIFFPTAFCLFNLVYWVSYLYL
Nature of the data set: (§1) Agonist activity at human GABAAalpha1beta2gamma2S receptor expressed in tsA-201cells by FLIPR membrane potential blue assay. The settings on record: tsa-201. The procedure, abridged: (§2)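 tsA201 cells (8×10^5 per 6 cm dish) were transfected with α1, α2, α3 or α5 plus β2 and γ2S cDNAs (1:1:3), or with ρ1 alone. Next day cells were replated into poly-D-lysine 96-well plates. After 16–24 h they were washed with Krebs buffer pH 7.4, given membrane-potential dye, held 30 min at 37 °C, and read at 560 nm emission. Concentration-response curves used ΔFU before versus after agonist; duplicates were run ≥3 times.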

For data set [2], the target named is GABA A receptor alpha-3/beta-2/gamma-2 (Homo sapiens) (UniProt P47870+P18507+P34903). The experiment in a line: Agonist activity at human GABAAalpha3beta2gamma2S receptor expressed in tsA-201cells by FLIPR membrane potential blue assay relative to GABA.
Data set [3] in a line: Agonist activity at human GABAAalpha5beta2gamma2S receptor expressed in tsA-201cells by FLIPR membrane potential blue assay. The data set is classed as cell membranes.
The subject of data set [4] is tsA-201. Nature of the data set: Agonist activity at human GABAAalpha5beta2gamma2S receptor expressed in tsA-201cells by FLIPR membrane potential blue assay relative to GABA.
Data set [5] addresses GABA-A receptor; anion channel. Nature of the data set: Displacement of [3H]muscimol from GABAA receptor in SPRD rat brain synaptic membranes by scintillation counting method. The data set is classed as cell membranes. The procedure, abridged: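 Rat synaptic membranes were thawed, homogenized in ice-cold 50 mM Tris-HCl pH 7.4, and spun at 48,000g for 10 min at 4 °C, with the wash repeated four times. Incubation was with 5 nM [3H]muscimol (final) and varying test concentrations for 60 min at 0 °C, then GF/C filtration and scintillation counting.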
In general terms: Displacement assays read how much labelled ligand stays bound in the presence of the test substance.

Data set [6] deals with T2, Gamma-aminobutyric acid receptor subunit rho-1 (Homo sapiens, UniProt P24046). Nature of the data set: Agonist activity at human GABAA rho1 expressed in tsA-201cells by FLIPR membrane potential blue assay relative to GABA.
T2 sequence (P24046 whole entry): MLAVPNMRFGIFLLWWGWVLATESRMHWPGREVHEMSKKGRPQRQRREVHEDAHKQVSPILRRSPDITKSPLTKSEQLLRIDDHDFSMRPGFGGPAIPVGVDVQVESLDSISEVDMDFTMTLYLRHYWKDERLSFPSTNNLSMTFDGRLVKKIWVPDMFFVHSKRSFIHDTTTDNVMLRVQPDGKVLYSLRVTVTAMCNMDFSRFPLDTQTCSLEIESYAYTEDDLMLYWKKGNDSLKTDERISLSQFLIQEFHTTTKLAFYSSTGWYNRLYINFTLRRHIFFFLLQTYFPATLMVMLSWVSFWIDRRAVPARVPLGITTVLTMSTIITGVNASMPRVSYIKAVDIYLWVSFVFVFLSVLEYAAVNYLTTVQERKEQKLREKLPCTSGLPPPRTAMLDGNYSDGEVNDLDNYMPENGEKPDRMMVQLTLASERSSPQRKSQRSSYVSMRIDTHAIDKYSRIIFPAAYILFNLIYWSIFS
Data set [7] addresses T3, GABA A receptor alpha-3/beta-2/gamma-2 (Homo sapiens, UniProt P18507+P34903+P47870).
T3 sequence (P47870 whole entry): T1 sequence (P47870 whole entry)
T3 sequence (P18507 whole entry): T1 sequence (P18507 whole entry)
T3 sequence (P34903 whole entry): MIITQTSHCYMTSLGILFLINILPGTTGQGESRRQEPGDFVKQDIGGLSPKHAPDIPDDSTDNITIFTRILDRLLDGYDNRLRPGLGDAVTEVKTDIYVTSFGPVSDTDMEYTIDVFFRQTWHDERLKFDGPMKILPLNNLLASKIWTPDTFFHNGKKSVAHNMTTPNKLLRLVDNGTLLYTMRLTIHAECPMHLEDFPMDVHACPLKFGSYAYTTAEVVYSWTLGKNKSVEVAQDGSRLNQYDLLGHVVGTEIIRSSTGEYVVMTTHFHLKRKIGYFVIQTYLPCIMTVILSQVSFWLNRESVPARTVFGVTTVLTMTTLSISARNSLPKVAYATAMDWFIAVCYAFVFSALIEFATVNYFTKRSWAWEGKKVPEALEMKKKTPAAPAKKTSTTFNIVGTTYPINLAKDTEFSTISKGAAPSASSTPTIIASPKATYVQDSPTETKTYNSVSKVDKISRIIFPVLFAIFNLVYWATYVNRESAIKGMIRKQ
The experiment in a line: Agonist activity at human GABAAalpha3beta2gamma2S receptor expressed in tsA-201cells by FLIPR membrane potential blue assay. The gist of the method: as §2

Data set [8] concerns the target T4, GABA A receptor alpha-2/beta-2/gamma-2 (Homo sapiens, UniProt P18507+P47869+P47870).
T4 sequence (P47870 whole entry): T1 sequence (P47870 whole entry)
T4 sequence (P18507 whole entry): T1 sequence (P18507 whole entry)
T4 sequence (P47869 whole entry): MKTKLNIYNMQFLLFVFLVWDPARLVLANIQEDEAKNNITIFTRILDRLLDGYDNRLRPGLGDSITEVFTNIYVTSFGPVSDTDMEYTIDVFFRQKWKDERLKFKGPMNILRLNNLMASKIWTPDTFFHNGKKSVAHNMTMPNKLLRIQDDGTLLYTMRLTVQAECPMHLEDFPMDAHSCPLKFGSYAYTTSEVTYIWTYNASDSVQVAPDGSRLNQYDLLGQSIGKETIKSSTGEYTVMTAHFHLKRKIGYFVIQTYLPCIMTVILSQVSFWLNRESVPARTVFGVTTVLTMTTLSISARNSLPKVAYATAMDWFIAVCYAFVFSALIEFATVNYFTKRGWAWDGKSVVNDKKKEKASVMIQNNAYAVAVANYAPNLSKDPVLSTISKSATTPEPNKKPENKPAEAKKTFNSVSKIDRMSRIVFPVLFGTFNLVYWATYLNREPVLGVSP
Nature of the data set: Agonist activity at human GABAAalpha2beta2gamma2S receptor expressed in tsA-201cells by FLIPR membrane potential blue assay. The procedure, abridged:
as §2

Data set [9] addresses T2, Gamma-aminobutyric acid receptor subunit rho-1. The experiment in a line: Agonist activity at human GABAA rho1 expressed in tsA-201cells at 1 mM by FLIPR membrane potential blue assay. The data set is classed as cell-based. The gist of the method:
(§3)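 Transfected tsA201 cells (α1β2γ2S or ρ1) were loaded with membrane-potential dye in Krebs buffer pH 7.4 for 30 min at 37 °C. Compound was applied at a single 1 mM concentration. Response was read as fluorescence change at 560 nm emission before versus after addition, in duplicate on ≥3 occasions.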

Data set [10] shares this target. The experiment in a line: Agonist activity at human GABAA rho1 expressed in tsA-201cells by FLIPR membrane potential blue assay. To be noted: tsa-201. The gist of the method: as §2
In data set [11] the target is GABA A receptor alpha-2/beta-2/gamma-2 (Homo sapiens) (UniProt P47870+P18507+P47869). Nature of the data set: Agonist activity at human GABAAalpha2beta2gamma2S receptor expressed in tsA-201cells by FLIPR membrane potential blue assay relative to GABA.
The target of data set [12] is GABA-A receptor; alpha-1/beta-2/gamma-2 (Homo sapiens) (UniProt P14867+P47870+P18507). Nature of the data set: Agonist activity at human GABAAalpha1beta2gamma2S receptor expressed in tsA-201cells at 1 mM by FLIPR membrane potential blue assay. Type of data set: cell-based. The gist of the method: as §3
For data set [13], the target named is T5, GABA-A receptor; alpha-1/beta-2/gamma-2 (Homo sapiens, UniProt P14867+P18507+P47870).
T5 sequence (P14867 whole entry): T1 sequence (P14867 whole entry)
T5 sequence (P47870 whole entry): T1 sequence (P47870 whole entry)
T5 sequence (P18507 whole entry): T1 sequence (P18507 whole entry)
Described as §1. To be noted: read-out: EC50. The procedure, abridged:
as §2

A short description of data set [14]: Dissociation constant, pKa of the compound by diode array detector method. Type of data set: physicochemical. The gist of the method:
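pKa was determined by titration in methanol cosolvent at 23–48%, with three titrations per compound. An in-line diode-array detector recorded UV-Vis spectra, and the titration was mapped against the spectra of the protonated and unprotonated species.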

With `O=C(O)C1CCNCC1` [ISONIPECOTIC ACID], the EC50 (in general, the concentration at which the effect is half-maximal) in [1] was “Active”; in data set [3] it was 2.8 µM; in data set [7], 17 µM; in [8], 24 µM; in data set [10], “Active”. Also, the Rmax in data set [2] stood at 85%; in data set [4] it was 115%; in [11], 85%; in data set [12], 66%. Moreover, the pEC50 (commonly the EC50 on a negative log10 scale, so that one unit is a factor of ten) in data set [3] worked out at 5.54. Affinity in data set [5] was put at a Ki of 0.51 µM. The Rmax result in data set [6] was “inactive”. Also, in data set [9], the outcome was Active.
As for `Cc1cc(N)ncc1C(=O)O`, in data set [1], the pEC50 was less than 3. The EC50 in data set [13] was greater than 1000 µM; in [10] it was “Active”. Also, in data set [5], the Ki (in general, the dissociation constant of the complex between target and ligand, obtained from inhibition or displacement) came out at 3.6 µM. Also, the outcome in data set [9] was Active.
With `O=C(O)C1CN=CNC1` (stereo not drawn), the EC50 entry in data set [1] is on record as “Active”. In data set [5], the inhibitory constant (Ki) stood at 5.3 µM and the negative logarithm of the Ki (pKi) (usually the Ki on a negative log10 scale, so that one unit is a factor of ten) is 5.29. Further, the pKa (as a rule, the pH at which an ionisable group is half protonated) in [14] was found to be 12.2. In [12], the Rmax turned out to be 25%.
